Test results as given in ChEMBL document CHEMBL1145931, “Synthesis of a prodrug designed to release multiple inhibitors of the epidermal growth factor receptor tyrosine kinase and an alkylating agent: a novel tumor targeting concept” (J Med Chem, 2003).

Tests used:
NIH3T3 = assay: Inhibition of serum stimulated NIH3T3 cell proliferation; assay type: functional, cell-based; conditions: Mus musculus
Method in brief: (§1)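 Cells were kept in DMEM with 10% FBS, grown to 70% confluence, PBS-washed and serum-starved for 24 h. They were then exposed to drug plus serum for 72 h, with DMSO at most 0.2%. Growth was measured by SRB staining after TCA fixation, OD 492 nm. IC50s are means from three experiments.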

[1] = Inhibition of serum stimulated NIH3T3/neu (ErbB2/neu expressing) cell proliferation; assay type: functional; method in brief: as §1
[2] = Inhibition of serum stimulated HER-14 (EGF-receptor expressing) cell proliferation; assay type: functional; method in brief: as §1
[3] = Half-life period in phosphate buffered saline (PBS); Not active; assay type: ADME; conditions: buffer
[4] = Half-life period in RPMI; Not active; assay type: ADME
Method in brief: (§2)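 Compound dissolved in a minimal amount of DMSO and diluted into RPMI-1640 with 10% FBS. Absorbance was monitored spectrophotometrically in a UV cell held at 37 °C. Half-life came from a one-phase exponential decay curve fit. Each value is from a single experiment.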

[5] = Half-life period in phosphate buffered saline (PBS); assay type: ADME
[6] = Half-life period in RPMI; assay type: ADME; conditions: RPMI medium; method in brief: as §2
[7] = target: Epidermal growth factor receptor (Homo sapiens) (UniProt P00533); assay: Inhibition of epidermal growth factor receptor tyrosine kinase (EGFR TK)
Epidermal growth factor receptor (Homo sapiens), sequence (P00533 whole entry, looked up): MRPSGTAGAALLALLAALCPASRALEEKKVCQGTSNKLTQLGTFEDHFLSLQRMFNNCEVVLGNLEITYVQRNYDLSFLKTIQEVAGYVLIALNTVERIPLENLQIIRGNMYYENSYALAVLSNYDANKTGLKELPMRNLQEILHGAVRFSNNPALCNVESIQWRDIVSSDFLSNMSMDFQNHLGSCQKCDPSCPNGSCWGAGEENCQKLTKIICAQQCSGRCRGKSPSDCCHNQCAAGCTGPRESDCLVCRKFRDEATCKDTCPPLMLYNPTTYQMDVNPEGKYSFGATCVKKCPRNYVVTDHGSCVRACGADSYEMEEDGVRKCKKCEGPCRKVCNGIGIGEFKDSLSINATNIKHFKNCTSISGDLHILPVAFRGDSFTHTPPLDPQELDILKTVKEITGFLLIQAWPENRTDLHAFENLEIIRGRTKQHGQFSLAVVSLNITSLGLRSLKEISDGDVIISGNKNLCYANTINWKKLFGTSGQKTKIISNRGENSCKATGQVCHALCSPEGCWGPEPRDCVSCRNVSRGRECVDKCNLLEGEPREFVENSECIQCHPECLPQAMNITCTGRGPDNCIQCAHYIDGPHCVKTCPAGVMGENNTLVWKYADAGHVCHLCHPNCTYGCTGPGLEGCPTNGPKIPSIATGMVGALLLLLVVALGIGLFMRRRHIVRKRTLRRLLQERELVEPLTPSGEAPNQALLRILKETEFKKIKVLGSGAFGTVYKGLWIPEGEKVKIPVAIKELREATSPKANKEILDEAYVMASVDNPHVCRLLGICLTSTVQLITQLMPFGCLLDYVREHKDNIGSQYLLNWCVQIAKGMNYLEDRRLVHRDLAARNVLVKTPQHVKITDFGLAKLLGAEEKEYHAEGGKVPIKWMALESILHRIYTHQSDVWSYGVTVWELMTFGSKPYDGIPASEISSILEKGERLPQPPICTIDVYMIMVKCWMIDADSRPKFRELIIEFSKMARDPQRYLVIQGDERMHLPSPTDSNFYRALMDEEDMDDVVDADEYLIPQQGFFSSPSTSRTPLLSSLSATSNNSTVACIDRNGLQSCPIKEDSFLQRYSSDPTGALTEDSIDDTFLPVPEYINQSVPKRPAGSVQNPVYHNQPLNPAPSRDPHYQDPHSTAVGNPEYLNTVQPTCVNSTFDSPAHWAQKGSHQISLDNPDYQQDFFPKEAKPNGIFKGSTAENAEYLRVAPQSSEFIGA

| Compound | IC50 (NIH3T3) [µM] | IC50 [1] [µM] | IC50 [2] [µM] | NA [3] | NA [4] | half-life [5] [h] | half-life [6] [h] | IC50 [7] [µM] |
| --- | --- | --- | --- | --- | --- | --- | --- | --- |
| Nc1ccc2ncnc(Nc3cccc(Br)c3)c2c1 | 14.5 | 0.42 | 10.4 | Not Active | Not Active |  |  |  |
| COc1cc2ncnc(Nc3cccc(Cl)c3)c2cc1OC.Cn1nnc2c(C(O)O)ncn2c1=O | 39.4 | 1.1 | 6.2 |  |  |  |  |  |
| CC(=O)N(C)/N=N/c1ccc2ncnc(Nc3cccc(C)c3)c2c1 | 200 | 60.6 | 149 |  |  | > 3.33 | > 3.33 | 0.578 |
| CC(=O)OCN(C)/N=N/c1ccc2ncnc(Nc3cccc(Br)c3)c2c1 | 15.4 | 0.21 | 3.4 |  |  | 1.4 | 0.7 | 0.13 |
| CN(CO)/N=N/c1ccc2ncnc(Nc3cccc(Br)c3)c2c1 | 12.8 | 0.09 | 2.1 |  |  | 1.17 | 0.667 |  |
| C/N=N/Nc1ccc2ncnc(Nc3cccc(C)c3)c2c1 | 125 | 16.5 | 28.9 |  |  | 1.15 | 0.583 |  |
| COc1cc2ncnc(Nc3cccc(Cl)c3)c2cc1OC [TYRPHOSTIN AG-1478] | 28.6 | 4 | 9.8 |  |  |  |  |  |
| C/N=N/Nc1ccc2ncnc(Nc3cccc(Br)c3)c2c1 | 150 | 0.09 | 8.8 |  |  | 1.13 | 0.633 |  |
